Experimental data: ChEMBL document CHEMBL2375304, “Synthesis and anticancer activity of novel 2-pyridyl hexahyrocyclooctathieno[2,3-d]pyrimidine derivatives” (2013)

Experiments:
Assay type in all cases: functional
SF-539 = assay: Growth inhibition of human SF539 cells at 10^-5 M after 48 hrs by Sulforhodamine B assay relative to control; conditions: SF-539, 48 h, read-out: GI
Summary of the method: (§1)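 Single-dose primary screen at 10⁻⁵ M across 49 lines. Cells were plated 24 h beforehand, with a TCA-fixed time-zero plate, then exposed 48 h at 37 °C, 5% CO2. Cells were fixed with cold TCA, stained with SRB and read at 515 nm. Percent growth was calculated against time-zero and untreated-control absorbances.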

NCI-H322M = assay: Growth inhibition of human NCI-H322M cells at 10^-5 M after 48 hrs by Sulforhodamine B assay relative to control; conditions: read-out: GI; summary of the method: as §1
K562 = assay: Growth inhibition of human K562 cells at 10^-5 M after 48 hrs by Sulforhodamine B assay relative to control; conditions: K562, 48 h, read-out: GI
Summary of the method: (§2)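 Single-dose screen at 10⁻⁵ M. Cells are preincubated 24 h at 37 °C in 5% CO2, then exposed to the compound, diluted from a DMSO stock into medium with gentamicin, for 48 h. Adherent cells are fixed with cold TCA (final 10%) and suspension cells with TCA (final 16%). Cells are stained with 0.4% SRB in 1% acetic acid and bound dye is read at 515 nm. Percent growth inhibition is taken against control wells and time-zero plates.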

MOLT-4 = assay: Growth inhibition of human MOLT4 cells at 10^-5 M after 48 hrs by Sulforhodamine B assay relative to control; conditions: MOLT-4, 48 h, read-out: GI; summary of the method: as §1
CCRF-CEM = assay: Growth inhibition of human CCRF-CEM cells at 10^-5 M after 48 hrs by Sulforhodamine B assay relative to control; conditions: read-out: GI; summary of the method: as §2
MDA-MB-231 = assay: Growth inhibition of human MDA-MB-231 cells at 10^-5 M after 48 hrs by Sulforhodamine B assay relative to control; conditions: MDA-MB-231, 48 h, read-out: GI; summary of the method: as §2
DU-145 = assay: Growth inhibition of human DU145 cells at 10^-5 M after 48 hrs by Sulforhodamine B assay relative to control; conditions: DU-145, 48 h, read-out: GI; summary of the method: as §2
ACHN = assay: Growth inhibition of human ACHN cells at 10^-5 M after 48 hrs by Sulforhodamine B assay relative to control; conditions: read-out: GI; summary of the method: as §2
A498 = assay: Growth inhibition of human A498 cells at 10^-5 M after 48 hrs by Sulforhodamine B assay relative to control; conditions: A498, 48 h, read-out: GI; summary of the method: as §2
SK-OV-3 = assay: Growth inhibition of human SKOV3 cells at 10^-5 M after 48 hrs by Sulforhodamine B assay relative to control; conditions: SK-OV-3, 48 h, read-out: GI; summary of the method: as §1
OVCAR-8 = assay: Growth inhibition of human OVCAR8 cells at 10^-5 M after 48 hrs by Sulforhodamine B assay relative to control; conditions: OVCAR-8, 48 h, read-out: GI; summary of the method: as §1
SK-MEL-28 = assay: Growth inhibition of human SK-MEL-28 cells at 10^-5 M after 48 hrs by Sulforhodamine B assay relative to control; conditions: SK-MEL-28, 48 h, read-out: GI; summary of the method: as §1
Malme-3M = assay: Growth inhibition of human MALME-3M cells at 10^-5 M after 48 hrs by Sulforhodamine B assay relative to control; conditions: read-out: GI; summary of the method: as §2

CN1CCN(c2nc(-c3ccccn3)nc3sc4c(c23)CCCCCC4)CC1
inhibition of growth at 10 µM (SF-539): 37.4%
inhibition of growth at 10 µM (NCI-H322M): 1.03%
inhibition of growth at 10 µM (K562): 20%
inhibition of growth at 10 µM (MOLT-4): 7.6%
inhibition of growth at 10 µM (CCRF-CEM): 5.41%
inhibition of growth at 10 µM (MDA-MB-231): 6.82%
inhibition of growth at 10 µM (DU-145): -11.6%
inhibition of growth at 10 µM (ACHN): 4.94%
inhibition of growth at 10 µM (A498): 34.8%
inhibition of growth at 10 µM (SK-OV-3): -3.22%
inhibition of growth at 10 µM (OVCAR-8): -1.5%
inhibition of growth at 10 µM (SK-MEL-28): -5.08%
inhibition of growth at 10 µM (Malme-3M): -0.36%

Clc1nc(-c2ccncc2)nc2sc3c(c12)CCCCCC3
inhibition of growth at 10 µM (SF-539): 6.69%
inhibition of growth at 10 µM (NCI-H322M): 3.46%
inhibition of growth at 10 µM (K562): 13.6%
inhibition of growth at 10 µM (MOLT-4): 15.6%
inhibition of growth at 10 µM (CCRF-CEM): 23.8%
inhibition of growth at 10 µM (MDA-MB-231): -6.99%
inhibition of growth at 10 µM (DU-145): 8.02%
inhibition of growth at 10 µM (ACHN): -0.47%
inhibition of growth at 10 µM (A498): 37.2%
inhibition of growth at 10 µM (SK-OV-3): -7.46%
inhibition of growth at 10 µM (OVCAR-8): -1.87%
inhibition of growth at 10 µM (SK-MEL-28): -4.12%
inhibition of growth at 10 µM (Malme-3M): 7.42%
